Tests used:
Assay type in all cases: functional, cell-based
[1] = biological target: T1, Melatonin receptor type 1B (Homo sapiens) (UniProt P49286); experiment: Agonist activity at MT2 receptor (unknown origin) expressed in HEK293 cells at 0.5 mM by Fluo-8 dye-based calcium assay relative to control
T1 sequence (whole entry): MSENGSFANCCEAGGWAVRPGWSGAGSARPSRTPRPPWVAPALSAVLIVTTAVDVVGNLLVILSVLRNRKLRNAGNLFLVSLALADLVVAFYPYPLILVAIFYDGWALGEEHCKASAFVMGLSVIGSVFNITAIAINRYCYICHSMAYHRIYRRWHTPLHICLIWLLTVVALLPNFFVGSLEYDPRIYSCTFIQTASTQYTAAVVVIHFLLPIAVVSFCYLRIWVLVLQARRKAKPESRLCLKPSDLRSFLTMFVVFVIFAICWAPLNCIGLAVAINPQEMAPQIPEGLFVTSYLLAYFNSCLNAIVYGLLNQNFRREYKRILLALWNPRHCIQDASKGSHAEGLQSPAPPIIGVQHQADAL
Method in brief: (§1)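 HEK293 cells grown at 37 °C, 5% CO2 in DMEM with 10% FBS and G418 (400 μg/mL). Seeded at 4 × 10⁴/well on Matrigel-coated plates and grown 24 h. Loaded with Fluo-8 calcium dye for 1 h. Compounds were dissolved in DMSO and diluted in HBSS, then added automatically. Fluorescence was read at room temperature (ex 485 nm, em 525 nm, cut-off 515 nm). Agonistic rate was measured at 0.5 mM.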

[2] = biological target: T2, Melatonin receptor type 1A (Homo sapiens, UniProt P48039); experiment: Agonist activity at MT1 receptor (unknown origin) expressed in HEK293 cells at 0.5 mM by Fluo-8 dye-based calcium assay relative to control; method in brief: as §1
T2 sequence (P48039 whole entry): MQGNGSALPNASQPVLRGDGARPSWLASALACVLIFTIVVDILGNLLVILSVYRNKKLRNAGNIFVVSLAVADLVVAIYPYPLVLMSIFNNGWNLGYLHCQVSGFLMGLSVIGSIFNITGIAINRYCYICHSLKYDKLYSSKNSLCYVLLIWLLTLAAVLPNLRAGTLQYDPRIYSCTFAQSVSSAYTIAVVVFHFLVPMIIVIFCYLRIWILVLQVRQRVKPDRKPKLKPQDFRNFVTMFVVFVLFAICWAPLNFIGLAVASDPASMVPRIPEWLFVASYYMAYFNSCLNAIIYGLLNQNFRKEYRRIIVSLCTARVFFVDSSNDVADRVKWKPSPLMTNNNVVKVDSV

[3] = biological target: T3, Melatonin receptor type 1B (Homo sapiens, UniProt P49286); experiment: Agonist activity at MT2 receptor (unknown origin) expressed in HEK293 cells by Fluo-8 dye-based calcium assay
T3 sequence (P49286 whole entry): T1 sequence (whole entry)

[4] = biological target: T2, Melatonin receptor type 1A; experiment: Agonist activity at MT1 receptor (unknown origin) expressed in HEK293 cells by Fluo-8 dye-based calcium assay

SMILES	Activity [1] [%]	Activity [2] [%]	EC50 [3] [µM]	EC50 [4] [µM]
Oc1ccc(Cc2ccc(O)c(Cc3ccc(O)cc3)c2)cc1	134	46.5	–	–
Oc1ccc(COCc2ccc(O)c(Cc3ccc(O)cc3)c2)cc1	59.4	25.1	–	–
CN(c1ccc(O)cc1)c1ccc(O)cc1	44.7	-9.5	–	–
Oc1ccc(Cc2cc(Sc3ccc(O)cc3)ccc2O)cc1	48.4	31.3	–	–
Oc1ccc(Cc2ccc(O)cc2)cc1	103	80.3	244	237
CCOCc1ccc(O)c(Cc2ccc(O)c(COCC)c2)c1	5.3	-11.2	–	–
Oc1ccc(Sc2ccc(O)cc2)cc1	94.1	44.6	–	–
Oc1ccc(Cc2ccc(O)c(Cc3ccccc3Cc3ccccc3)c2)cc1	-6.7	-2.3	–	–
CCOCc1ccc(O)c(Cc2ccc(O)c(Cc3ccc(O)cc3)c2)c1	-10.4	-5.7	–	–
OC[C@H]1O[C@@H](Oc2ccc(Sc3ccc(O)cc3)cc2)[C@H](O)[C@@H](O)[C@@H]1O	-2.2	-2.3	–	–
Oc1ccc(Cc2cc(Oc3ccc(O)cc3)ccc2O)cc1	51.2	37.1	–	–
CCOCc1ccc(O)c(Cc2ccc(O)cc2)c1	38.3	3.3	–	–
Oc1ccc(COc2ccc(Cc3ccc(O)cc3)cc2)cc1	15.3	-5.6	–	–
CC(=O)OC[C@H]1O[C@@H](Oc2ccc(Sc3ccc(O[C@@H]4O[C@H](COC(C)=O)[C@@H](OC(C)=O)[C@H](OC(C)=O)[C@H]4OC(C)=O)cc3)cc2)[C@H](OC(C)=O)[C@@H](OC(C)=O)[C@@H]1OC(C)=O	-3.6	-0.4	–	–
CCOCc1cc(Cc2ccc(O)cc2)ccc1O	117	37	–	–
CCOCc1cc(Cc2ccc(O)cc2)c(O)c(Cc2ccc(O)c(Cc3ccc(O)cc3)c2)c1	29.5	-5.3	–	–
Oc1ccc(Cc2ccc(O)c(Cc3ccccc3)c2)cc1	-6.6	-8.6	–	–
Oc1ccc(Oc2ccc(O)cc2)cc1	67.1	45.9	–	–
CC(=O)OC[C@H]1O[C@@H](Oc2ccc(Sc3ccc(O)cc3)cc2)[C@H](OC(C)=O)[C@@H](OC(C)=O)[C@@H]1OC(C)=O	8.5	0.3	–	–

From ChEMBL document CHEMBL4387755 (Bioorg Med Chem, 2019)
